Test [1] deals with Radical scavenging activity. Nature of the test: Antioxidant activity assessed as DPPH free radical scavenging activity. The format is functional. In a few lines:
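DPPH in methanol (150 µM) incubated with various compound concentrations at 37 C for 30 min; absorbance read at 517 nm. Percent scavenging = 100 × (Abs control − Abs compound)/Abs control; IC50 obtained by linear regression of percent inhibition against concentration.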
A general note: The DPPH test is a chemical assay of radical scavenging.

Test [2] in a line: Antioxidant activity at 100 ug by ferric reducing antioxidant power assay. The format is functional. In a few lines: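 FRAP reagent: 10 vol 300 mM acetate buffer pH 3.6, 1 vol 10 mM TPTZ in 40 mM HCl, 1 vol 20 mM FeCl3, diluted to 1/3 with methanol, pre-warmed to 37 C. Diluted compound mixed with reagent, 8 min at 37 C, absorbance at 593 nm against methanol blank; expressed as lM ferric reduced to ferrous, calibrated with known ferrous ion.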

For the next test, the system named is Brain. In words: Antioxidant activity in Wistar rat brain assessed as inhibition of lipid peroxidation. Type of test: functional, tissue-based. In a few lines: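 Brain homogenate (10% w/v) of young adult male Wistar rats in 0.15 M KCl, 800g 10 min supernatant. Compounds in DMSO at varying amounts; peroxidation started with FeCl3 plus ascorbic acid, 20 min at 37 C. Stopped with phosphotungstic acid and thiobarbituric acid, heated 100 C 10 min, n-butanol extract read by fluorescence (ex 515/em 555 nm); IC50 from log dose–inhibition curve.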

Structures are written as SMILES. Active and inactive are the calls of the source. The calls are words filed in the database; no cut-off is given here.

This note sets out measurements from ChEMBL document CHEMBL1140585, “Synthesis and antioxidant properties of substituted 3-benzylidene-7-alkoxychroman-4-ones” (Bioorg Med Chem Lett, 2007).

One may read the IC50 as the concentration at which inhibition is half-maximal. As for `COc1cccc(/C=C2\COc3cc(OC)ccc3C2=O)c1`, the IC50 (in test [1]; with Brain) was more than 100 µM throughout. Besides, the outcome in test [2] was inactive.

As for `CCCCOc1ccc2c(c1)OC/C(=C\c1ccc(O)c(O)c1)C2=O`, the IC50 in test [1] is 24.5 µM; in the test on Brain it was 11 µM. Also, the Activity in test [2] was found to be 44.6.

In the case of `COc1ccc2c(c1)OC/C(=C\c1ccccc1OC)C2=O`, the IC50 (in test [1]; with Brain) was more than 100 µM in each case. For the same molecule, the outcome in test [2] was inactive.

Consider `COc1ccc(/C=C2\COc3cc(OC)ccc3C2=O)cc1`, for which the IC50 (in test [1]; in the test with Brain) was more than 100 µM each time. In addition, in test [2], the result was inactive.

Regarding `CCCOc1ccc2c(c1)OC/C(=C\c1ccc(O)c(O)c1)C2=O`, the IC50 was found to be 25.4 µM in test [1] and 11.4 µM with Brain. This molecule also came in with an Activity in test [2] of 53.8.

Turning to `COc1ccc2c(c1)OC/C(=C\c1ccc(O)cc1)C2=O`, the half-inhibitory concentration (IC50) (in test [1]; in the test with Brain) was more than 100 µM throughout. In addition, in test [2], the outcome was inactive.

As for `COc1ccc2c(c1)OC/C(=C\c1cc(OC)c(O)c(OC)c1)C2=O`, the IC50 in test [1] was determined as 30.8 µM; with Brain, 11 µM. Besides, the Activity in test [2] came to 61.6.

Regarding `O=C1/C(=C/c2ccc(O)cc2)COc2cc(O)ccc21`, the 50% inhibitory concentration (IC50) (in test [1]; in the test on Brain) was more than 100 µM in each case. In test [2], the result was inactive.

Turning to `CCOc1ccc2c(c1)OC/C(=C\c1ccc(O)c(O)c1)C2=O`, the IC50 is 24.3 µM in test [1] and 11.9 µM with Brain. The same molecule returned an Activity in test [2] of 62.7.

As for `Cc1c(C)c2c(c(C)c1O)CCC(C)(C(=O)O)O2` (stereo unspecified) [TROLOX], the IC50 was 36.3 µM in test [1] and 41.6 µM in the test with Brain. In test [2], the Activity was 41.9.

In the case of `COc1ccc2c(c1)OC/C(=C\c1ccc(O)c(O)c1)C2=O`, the IC50 in test [1] turned out to be 27.2 µM; with Brain it was 12.1 µM. Moreover, the Activity in test [2] amounted to 71.6.

As for `O=C1/C(=C/c2ccc(O)c(O)c2)COc2cc(O)ccc21` [SAPPANONE A], the IC50 in test [1] was 35 µM; with Brain, 14.3 µM. In test [2], the Activity worked out at 49.3.
